Here are results for 19 compounds from ChEMBL document CHEMBL4308838, “Subtle Modifications to the Indole-2-carboxamide Motif of the Negative Allosteric Modulator N-(( trans)-4-(2-(7-Cyano-3,4-dihydroisoquinolin-2(1 H)-yl)ethyl)cyclohexyl)-1 H-indole-2-carboxamide (SB269652) Yield Dramatic Changes in Pharmacological Activity at the Dopamine D2 Receptor” (J Med Chem, 2018).

SMILES strings stand for the structures.

For orientation: pKb means the Kb on a negative log10 scale, so that one unit is a factor of ten.

Assay type in all cases: cell-based
In assay [1] the target is D(2) dopamine receptor (Homo sapiens) (UniProt P14416). As to the kind of experiment: Negative allosteric modulation of human D2LR expressed in Flp-In-CHO cells assessed as inhibition of dopamine-indued ERK1/2 phosphorylation preincubated for 30 mins followed by dopamine addition and measured after 5 mins by AlphaScreen assay. The gist of the method: (§1)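 pERK1/2 signalling through the long D2 isoform (D2LR) expressed in FlpIn CHO cells. Test ligands were measured against increasing dopamine concentrations. Curves were fitted with an operational model of allosterism (functional affinity KB, cooperativity α, efficacy modulation β, net αβ) and with a Gaddum-Schild model (KB, Schild slope). The better fit was chosen by F-test. Mean ± SEM of three experiments run in duplicate.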
For orientation: Bead proximity is the source of the signal in Alpha formats.

For assay [2] the target is unchanged. As to the kind of experiment: Negative allosteric modulation of human D2LR expressed in Flp-In-CHO cells assessed as inhibition of dopamine-indued ERK1/2 phosphorylation preincubated for 30 mins followed by dopamine addition and measured after 5 mins by AlphaScreen assay relative to control. In a few lines: as §1
Assay [3] shares this target. The assay is described as follows: Negative allosteric modulation of human D2LR expressed in Flp-In-CHO cells assessed as inhibition of dopamine-indued ERK1/2 phosphorylation by measuring negative co-operativity factor preincubated for 30 mins followed by dopamine addition and measured after 5 mins by AlphaScreen assay. In a few lines:
as §1

The target is the same in assay [4]. The assay is described as follows: Negative allosteric modulation of human D2LR expressed in Flp-In-CHO cells assessed as inhibition of dopamine-indued ERK1/2 phosphorylation by measuring effect on dopamine efficacy preincubated for 30 mins followed by dopamine addition and measured after 5 mins by AlphaScreen assay relative to control. In a few lines:
as §1

Assay [5] shares this target. As to the kind of experiment: Negative allosteric modulation of human D2LR expressed in Flp-In-CHO cells assessed as inhibition of dopamine-indued ERK1/2 phosphorylation by measuring co-operativity factor preincubated for 30 mins followed by dopamine addition and measured after 5 mins by AlphaScreen assay. In a few lines: as §1
For assay [6] the target is unchanged. The assay is described as follows: Negative allosteric modulation of human D2LR expressed in Flp-In-CHO cells assessed as inhibition of dopamine-indued ERK1/2 phosphorylation by measuring effect on dopamine efficacy preincubated for 30 mins followed by dopamine addition and measured after 5 mins by AlphaScreen assay. The gist of the method:
as §1

Assay [7] has the same target. As to the kind of experiment: Negative allosteric modulation of human D2LR expressed in Flp-In-CHO cells assessed as inhibition of dopamine-indued ERK1/2 phosphorylation by measuring co-operativity factor preincubated for 30 mins followed by dopamine addition and measured after 5 mins by AlphaScreen assay relative to control. In a few lines:
as §1

Chain of D(2) dopamine receptor (Homo sapiens) (P14416 whole entry, canonical isoform): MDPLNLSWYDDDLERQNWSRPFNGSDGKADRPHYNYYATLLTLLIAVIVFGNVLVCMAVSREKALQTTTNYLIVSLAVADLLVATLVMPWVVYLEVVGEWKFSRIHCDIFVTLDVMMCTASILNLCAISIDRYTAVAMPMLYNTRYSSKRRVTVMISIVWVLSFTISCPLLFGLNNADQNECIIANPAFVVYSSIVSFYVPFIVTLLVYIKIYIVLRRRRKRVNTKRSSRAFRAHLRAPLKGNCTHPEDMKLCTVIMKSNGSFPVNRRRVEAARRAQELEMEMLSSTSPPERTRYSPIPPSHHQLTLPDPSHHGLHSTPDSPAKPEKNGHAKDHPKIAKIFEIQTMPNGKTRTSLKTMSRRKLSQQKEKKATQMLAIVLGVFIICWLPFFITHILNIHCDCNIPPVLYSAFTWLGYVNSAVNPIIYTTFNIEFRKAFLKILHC

In the case of `N#Cc1ccc2c(c1)CN(CC[C@H]1CC[C@H](NC(=O)c3c[nH]c4ccncc34)CC1)CC2`, in assay [1], the Kb stood at 3.5 nM and the pKb amounted to 8.46.

As for `N#Cc1ccc2c(c1)CN(CC[C@H]1CC[C@H](NC(=O)c3cc4ccc(F)cc4[nH]3)CC1)CC2`, the fold change (FC) in assay [2] is 15. Besides, in assay [1], the Kb was found to be 219 nM and the pKb was 6.66. Besides, in assay [3], the Activity was found to be 0.065 and the log(activity) was -1.19.

With `N#Cc1ccc2c(c1)CN(CC[C@H]1CC[C@H](NC(=O)c3cnc4ccccn34)CC1)CC2`, the fold change (FC) in assay [2] was 210. In assay [1], the Kb worked out at 24 nM and the pKb came out at 7.62. In addition, in assay [3], the Activity is 0.0048 and the log(activity) was -2.31.

For `COc1ccc2cc(C(=O)N[C@H]3CC[C@H](CCN4CCc5ccc(C#N)cc5C4)CC3)[nH]c2c1`, in assay [1], the Kb was determined as 25 nM and the pKb was determined as 7.6.

On to `N#Cc1ccc2c(c1)CN(CC[C@H]1CC[C@H](NC(=O)c3cc4cccc(F)c4[nH]3)CC1)CC2`, for which, in assay [2], the fold change (FC) turned out to be 62. Besides, in assay [1], the Kb worked out at 4.5 nM and the pKb turned out to be 8.35. Also, in assay [3], the Activity is 0.016 and the log(activity) is -1.79.

Consider `N#Cc1ccc2c(c1)CN(CC[C@H]1CC[C@H](NC(=O)c3cc4cc(F)ccc4[nH]3)CC1)CC2`, for which, in assay [2], the fold change (FC) was 63. Also, in assay [1], the Kb stood at 6.8 nM and the pKb was 8.17. In addition, in assay [3], the Activity was 0.016 and the log(activity) is -1.8.

For the compound `N#Cc1ccc2c(c1)CN(CC[C@H]1CC[C@H](NC(=O)c3c[nH]c4cccnc34)CC1)CC2`, in assay [1], the Kb was 0.148 nM and the pKb was found to be 9.83. Also, the fold change (FC) in assay [4] was determined as 6. Also, in assay [5], the Activity turned out to be 0.048 and the log(activity) is -1.32. Also, in assay [6], the Activity worked out at 0.16 and the log(activity) is -0.8. Moreover, in assay [7], the fold change (FC) came out at 21.

Turning to `N#Cc1ccc2c(c1)CN(CC[C@H]1CC[C@H](NC(=O)c3cc4c(F)cccc4[nH]3)CC1)CC2`, in assay [2], the fold change (FC) turned out to be 32. Further, in assay [1], the Kb stood at 47 nM and the negative logarithm of the Kb (pKb) worked out at 7.33. In addition, in assay [3], the Activity came to 0.032 and the log(activity) was -1.5.

For the compound `N#Cc1ccc2c(c1)CN(CC[C@H]1CC[C@H](NC(=O)c3cc4sccc4[nH]3)CC1)CC2`, in assay [1], the Kb worked out at 87 nM and the pKb was determined as 7.06.

Consider `N#Cc1ccc2c(c1)CN(CC[C@H]1CC[C@H](NC(=O)c3cc4ccccn4n3)CC1)CC2`, for which the fold change (FC) in assay [2] was found to be 33. Further, in assay [1], the Kb amounted to 165 nM and the pKb turned out to be 6.78. Besides, in assay [3], the Activity is 0.03 and the log(activity) was -1.52.

Take `N#Cc1ccc2c(c1)CN(CC[C@H]1CC[C@H](NC(=O)c3cc4ccncc4[nH]3)CC1)CC2`: in assay [2], the fold change (FC) was 1800. Besides, in assay [1], the Kb turned out to be 2.7 nM and the pKb came to 8.57. Moreover, in assay [3], the Activity was 0.00055 and the log(activity) is -3.26.

As to `COc1ccc2[nH]c(C(=O)N[C@H]3CC[C@H](CCN4CCc5ccc(C#N)cc5C4)CC3)cc2c1`, in assay [1], the Kb was determined as 2 nM and the pKb was determined as 8.7.

As to `N#Cc1ccc2c(c1)CN(CC[C@H]1CC[C@H](NC(=O)c3cc4cccnc4[nH]3)CC1)CC2`, the fold change (FC) in assay [2] worked out at 26. Moreover, in assay [1], the pKb stood at 7.63. Moreover, in assay [3], the Activity worked out at 0.038 and the log(activity) was -1.42.

As to `N#Cc1ccc2c(c1)CN(CC[C@H]1CC[C@H](NC(=O)c3c[nH]c4ccccc34)CC1)CC2`, in assay [1], the Kb was determined as 63 nM and the pKb turned out to be 7.2.

Turning to `N#Cc1ccc2c(c1)CN(CC[C@H]1CC[C@H](NC(=O)c3cnn4ccccc34)CC1)CC2`, in assay [1], the Kb came to 40 nM and the pKb is 7.39.

As for `N#Cc1ccc2c(c1)CN(CC[C@H]1CC[C@H](NC(=O)c3c[nH]c4ncccc34)CC1)CC2`, in assay [2], the fold change (FC) came to 32. In assay [1], the Kb came to 34 nM and the pKb is 7.47. In assay [3], the Activity was 0.032 and the log(activity) was -1.5.

As to `N#Cc1ccc2c(c1)CN(CC[C@H]1CC[C@H](NC(=O)c3c[nH]c4cnccc34)CC1)CC2`, the fold change (FC) in assay [2] was 275. In addition, in assay [1], the Kb was found to be 10 nM and the negative-log Kb (pKb) is 8. In assay [3], the Activity amounted to 0.0036 and the log(activity) is -2.44.

Take `COc1cccc2[nH]c(C(=O)N[C@H]3CC[C@H](CCN4CCc5ccc(C#N)cc5C4)CC3)cc12`: in assay [2], the fold change (FC) amounted to 3. For the same compound, in assay [1], the Kb came out at 617 nM and the pKb came to 6.21. In addition, in assay [3], the Activity amounted to 0.3 and the log(activity) was -0.52.

As to `COc1cccc2cc(C(=O)N[C@H]3CC[C@H](CCN4CCc5ccc(C#N)cc5C4)CC3)[nH]c12`, in assay [1], the Kb was 51 nM and the pKb was 7.29.
